GPR7 antagonist: GPR7 receptor antagonists, primary screen, cell-based, fluorescence, single concentration; inhibition, % at 4.4 µM; GPR7-expressing cells, fluorescence antagonist assay; AID 1861, 2009; hit rate 1.1% among 290,000; in the data active = inhibition above about 16%, passing the limit was not always enough;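 also: cells stimulated with the agonist NPW; 0% = agonist with vehicle and 100% = vehicle without agonist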
CHO parental Ca: ATP-evoked calcium signal inhibitors, parental CHO, primary screen, counter-screen for OX1R antagonist project, cell-based, fluorescence, Fluo-8 calcium dye. parental CHO-K1, ATP-induced calcium, Fluo-8 fluorescence. inhibition, % at 5.6 µM. hit rate 0.63% among 330,000;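 active = inhibition above that plate's mean sample inhibition plus 3 SD, cut at about 26% in these data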;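 also: 0% = ATP-challenged DMSO wells and 100% = DMSO wells without ATP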
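Assay system – parental CHO cells · Reagent – ATP stimulus · Detection – intracellular calcium via Fluo-8 no-wash fluorescent dye · Evaluation – percent inhibition of ATP-evoked calcium rise, normalized to controls · Controls – ATP wells versus no-ATP DMSO wells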
OX1R antag-1: antagonists of human orexin 1 receptor (OX1R); Orexin/Hypocretin receptor type 1 (Homo sapiens), O43613; OX1R-expressing cells, FRET antagonist read-out; inhibition, % at 6.6 µM; hit rate 1.8% among 330,000; AID 485270, 2010; in the data active = inhibition mostly above about 38%, no sharp cut-off; inactive = mostly below about 40%;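 also: 0% = agonist challenge alone and 100% = reference antagonist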
zfTRPN1 agonist: zebrafish TRPN1 channel agonists, primary screen, cell-based, HEK293, calcium fluorescence; HEK293 zebrafish TRPN1-YFP, Fluo-8 calcium fluorescence; 100% = response to 87 µM carbachol; activation, % at 3 µM; transient receptor potential cation channel N1 (TRPN1/NompC), Danio rerio; AID 1424, 2008; hit rate 0.18% among 220,000;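 active = activation above its plate's cutoff, the mean activation of test wells on that plate plus 3 SD, cut at about 19% in these data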;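 also: 0% = DMSO alone and 100% = 87 µM carbachol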
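System: zebrafish TRPN1-YFP in HEK293 cells / Dosing: 3 µM single point / Timing: dye loading 1 h at 37 °C, then 30 min room temperature / Signal: Fluo-8 calcium fluorescence, excitation 470-495 nm, emission 515-575 nm / Read-out basis: percent activation from peak over basal fluorescence ratio, control-normalized / Control set: high carbachol 87 µM, low DMSO alone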
OX1R antag-2: OX1R (HCRTR1) antagonists, primary screen, fluorescence, CHO/OX1R cells, Fluo-8 calcium, orexin A | Orexin/Hypocretin receptor type 1 (Homo sapiens), O43613 | Fluo-8 calcium fluorescence | inhibition, % at 5 µM | hit rate 0.43% among 330,000;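 active = inhibition above its plate's threshold, mean inhibition of all tested compounds on the plate plus 3 SD, cut at about 37% in these data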;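 also: 0% = orexin A challenge wells and 100% = SB-334867-A antagonist wells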
TRPML3 agonist: human TRPML3 channel agonists, primary screen, cell-based, HEK293 TRPML3-YFP, Fluo-8 calcium fluorescence, 3 µM | activation, % at 3 µM | hit rate 0.29% among 220,000 | AID 1448, 2008 | 100% = the carbachol control signal | Mucolipin-3 (Homo sapiens), Q8TDD5;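 active = activation above its plate's cutoff, the mean activation of the plate's test wells plus 3 SD, cut at about 12% in these data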;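 also: 0% = DMSO only wells and 100% = carbachol wells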
Target sequence (Q8TDD5 whole entry, looked up): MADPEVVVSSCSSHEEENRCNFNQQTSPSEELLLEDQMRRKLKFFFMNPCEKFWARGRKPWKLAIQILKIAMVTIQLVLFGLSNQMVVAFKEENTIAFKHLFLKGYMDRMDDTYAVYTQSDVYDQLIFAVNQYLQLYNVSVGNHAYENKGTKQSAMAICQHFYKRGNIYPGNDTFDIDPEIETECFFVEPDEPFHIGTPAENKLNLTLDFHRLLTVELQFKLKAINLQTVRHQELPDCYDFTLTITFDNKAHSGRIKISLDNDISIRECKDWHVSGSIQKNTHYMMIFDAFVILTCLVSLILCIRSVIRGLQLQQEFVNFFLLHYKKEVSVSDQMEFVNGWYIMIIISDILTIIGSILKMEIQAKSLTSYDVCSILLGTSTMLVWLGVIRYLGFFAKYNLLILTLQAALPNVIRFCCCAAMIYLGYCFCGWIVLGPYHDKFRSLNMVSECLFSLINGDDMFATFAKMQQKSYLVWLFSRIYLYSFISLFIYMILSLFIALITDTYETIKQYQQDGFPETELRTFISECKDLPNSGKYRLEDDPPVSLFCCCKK
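system = HEK293 cells stably carrying human TRPML3-YFP | doses = one concentration, 3 µM nominal, 0.3% DMSO | timing = dye loading 1 h 37 °C then 30 min ambient, 125 s read | detection = Fluo-8 calcium dye fluorescence, ex 470-495, em 515-575 nm | benchmarks = high control carbachol 87 µM, low control DMSO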
GPR7 antag cf: GPR7 receptor antagonists, confirmation, cell-based, fluorescence, single concentration; shares compounds with GPR7 antagonist; AID 1952, 2009; GPR7-expressing cells, calcium fluorescence antagonist mode; inhibition, % at 4.4 µM; hit rate 52% among 2,400; in the data active = inhibition above about 24%;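 also: stimulated with the GPR7 agonist NPW; 0% = agonist plus vehicle and 100% = vehicle alone without agonist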
MCHR1 antagonist: MCHR1 antagonists in cells, counter-screen for GPR7 antagonist project, cell-based, fluorescence, human; shares compounds with GPR7 antagonist; MCHR1-expressing cells, fluorescence antagonist assay; inhibition, % at 4.4 µM; hit rate 62% among 2,400; in the data active = inhibition above about 22%;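 also: 0% = vehicle with agonist and 100% = vehicle without agonist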
An asterisk follows results filed as active; · = no result shown; ! = not active in a repeat. An excerpt weighted towards active compounds, which were near 3.2% of everything screened.

SMILES	GPR7 antagonist	CHO parental Ca	OX1R antag-1	zfTRPN1 agonist	OX1R antag-2	TRPML3 agonist	GPR7 antag cf	MCHR1 antagonist
O=C(Nc1cccc(F)c1)C1CCN(C(=O)NCc2ccccc2)CC1	0	-1	2	·	-4	·	·	·
O=C(c1ccc2c(c1)OCO2)N(Cc1cccs1)C1(C(=O)NC2CCCCC2)CCCCC1	31*	-1	14	-1	-32	1	40*	59*
CCOc1ccc(S(=O)(=O)NCCC(=O)NCc2ccncc2)cc1	·	-6	11	·	0	·	·	·
COc1ccc(C(=O)NN/C(C)=C/C(=O)C(F)(F)C(F)(F)C(F)(F)F)cc1	-6	-6	5	2	-14	0	·	·
CC(C)CNc1ncnc2c1cnn2Cc1ccccc1Cl	38*	-17	3	·	-16	·	36*	24*
O=C(COC(=O)CNC(=O)c1ccccc1F)Nc1ncc(Cl)cc1Cl	·	-10	-2	·	-21	·	·	·
C[Si](C)(C)n1ccnc1	21	9	19	·	7	·	·	·
C/C(=N\Nc1ccc([N+](=O)[O-])cc1)c1ccc(C#N)cc1	-13	14	18	0	-4	2	·	·
CN(Cc1ccccn1)C(=O)CC1C(=O)NCCN1Cc1cccc(Oc2ccccc2)c1 (stereo unspecified)	26*	-18	14	0	-23	0	-6	5
CCCC(=O)Nc1ccc(C(=O)NNC(=O)c2cccc([N+](=O)[O-])c2)cc1	1	1	31	0	-11	1	·	·
Fc1cc(Br)ccc1NC(=S)NCCc1ccccc1	38*	0	-5	9	7	2	6	35*
S=C(N/N=C/c1ccccc1)N1CCOCC1	0	-3	9	0	-11	1	·	·
Cc1cccc(N2C(=O)c3cccc4c(N(C)CCO)ccc(c34)C2=O)c1	25*	26	31	39*	46*	30*	34*	53*
CCN(CC)CCN1C(=O)/C(=C\c2ccc(Cl)c([N+](=O)[O-])c2)SC1=Nc1ccc(OC)cc1	46*	5	30	·	10	·	75*	60*
COc1ccc(NC(=O)CCS(=O)(=O)c2ccccc2Cl)cc1S(=O)(=O)Nc1ccc(Cl)cc1	25*	-10	15	-1	0	0	23	25*
CCOc1ccc(N=Nc2c(=O)[nH]n3c(=O)c4c([nH]c23)CCCC4)cc1	-12	-5	14	0	-11	0	·	·
COc1cccc2sc(N(CCCN(C)C)C(=O)c3ccc(S(=O)(=O)N4CCCc5ccccc54)cc3)nc12	35*	0	13	·	-7	·	50*	41*
COC(=O)CSc1nnc(-c2ccc(S(=O)(=O)NCc3cccs3)cc2)o1	22*	-1	0	1	6	1	58*	38*
O=S(=O)(O)c1cccc2c(N=Nc3ccc(O)c4ncccc34)cccc12	-6	4	-6	·	-1	·	·	·
CCC(C)NCCOCCOc1ccc(Cl)cc1Br (stereo unspecified)	47*	-10	20	1	-15	1	10	16

Bioassay records from PubChem BioAssay.
